The text below walks through data of ChEMBL document CHEMBL3785055, “Arginine-linked neomycin B dimers: synthesis, rRNA binding, and resistance enzyme activity” (Medchemcomm, 2016).

Molecules are shown by their SMILES. Values after ≈ are worked out from the molar mass of the structure shown. Active and inactive are the calls of the source. No cut-off for these calls is given here.

The test system of assay [1] is Escherichia coli. Description: Displacement of F-NEO from Escherichia coli rRNA A-site at 0.1 uM by fluorescence assay. An outline of the steps:
(§1)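 Single-point competitive screen: compound at 0.1 μM added to 0.1 μM F-NEO:A-site RNA complex. Displacement read as emission increase over complex alone (ΔF), expressed as % of fluorescence of 0.1 μM F-NEO. Buffer 10 mM HEPES, 50 mM NaCl, 0.4 mM EDTA, pH 7.0; at least duplicates.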

A further assay is filed under the species Homo sapiens. In words: Displacement of F-NEO from human rRNA A-site at 0.1 uM by fluorescence assay. The essentials:
as §1

Assay [2] deals with Escherichia coli. In words: Activity at Escherichia coli AAC(3)-4 at 100 uM in presence of AcCoA by Ellmans method relative to NEO. The essentials: (§2)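 Acetylation followed by Ellman's method at 412 nm, 2 mM DTNB, 100 μM compound, 25 °C, triplicate, rates normalized to NEO. AcCoA 500 μM for Eis, 150 μM for AAC(3)-IV; enzyme 0.5 μM for Eis, 0.125 μM for AAC(3)-IV; 50 mM buffer.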
(In general: DTNB colorimetry detects thiols as they appear.)

Assay [3] can be described thus: Activity at Eis (unknown origin) at 100 uM in presence of AcCoA by Ellmans method relative to NEO. The essentials: as §2
The subject of assay [4] is Staphylococcus epidermidis. Description: Antibacterial activity against Staphylococcus epidermidis ATCC 12228 after 16 to 20 hrs by MTT assay. It counts as functional. An outline of the steps:
(§3)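 Strains grown in LB 24 h at 37 °C, 250 rpm; overnight culture diluted 1:1000, grown 4 h, diluted 1:1000 again and added to microplates. Incubation 16–20 h at 37 °C; growth read visually and with MTT (1 mg/mL).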

Assay [5] deals with Staphylococcus aureus. In words: Activity at Staphylococcus aureus APH(2'')-1a at 100 uM in presence of […] by […] relative to NEO.
The nature of assay [6]: Displacement of F-NEO from Escherichia coli rRNA A-site by fluorescence assay.
Assay [7] has as its system Mycobacterium tuberculosis. In words: Activity at Mycobacterium tuberculosis AAC(2')-1c at 100 uM in presence of AcCoA by Ellmans method relative to NEO. The essentials: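 N-acetylation by AAC(2')-Ic (0.125 μM enzyme) of 100 μM compound with 150 μM AcCoA and 2 mM DTNB in 100 mM buffer, 25 °C. Thiol release followed at 412 nm (ε = 14,150 M⁻¹cm⁻¹). Rates normalized to neomycin B, triplicate.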

The next assay has as its system Bacillus cereus. In words: Antibacterial activity against Bacillus cereus ATCC 11778 after 16 to 20 hrs by MTT assay. The assay is classed as functional. An outline of the steps: as §3
A general note: Formazan colour is commonly taken as a measure of viable cells.

Assay [8] has as its system Staphylococcus aureus. In words: Activity at Staphylococcus aureus AAC(6')-1e/APH(2'')-1a in presence of AcCoA by Ellmans method relative to NEO.
Assay [9] can be described thus: Activity at APH(3')-1a (unknown origin) at 100 uM in presence of […] by […] relative to NEO.
Assay [10] has as its system Staphylococcus aureus. Description: Antibacterial activity against Staphylococcus aureus ATCC 25923 after 16 to 20 hrs by MTT assay. It counts as functional. An outline of the steps:
as §3

Assay [11] in a line: Displacement of F-NEO from human rRNA A-site by fluorescence assay.
A short description of assay [12]: Selectivity factor, ratio of IC50 for human rRNA A-site to IC50 for Escherichia coli rRNA A-site. An outline of the steps: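 Ratio from F-NEO displacement titrations, 0.002–2.0 μM compound against 0.1 μM F-NEO:A-site complex (485/535 nm). Measured IC50 stands in for the unmeasurable competition constants in Kd(human)/Kd(E. coli) = 5.75 × K(E. coli)/K(human). Buffer 10 mM HEPES, 50 mM NaCl, 0.4 mM EDTA, pH 7.0.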

`N=C(N)NCCC[C@H](N)C(=O)NCCCn1cc(-c2cccc(-c3cn(CCCNC(=O)[C@@H](N)CCCNC(=N)N)nn3)c2)nn1`: the result in the assay with Escherichia coli [1] and in the assay filed under Homo sapiens was inactive.

As for `NC[C@@H]1O[C@@H](O[C@H]2[C@H](O[C@H]3O[C@@H](Cn4cc(-c5cc(C(=O)O)cc(-c6cn(C[C@H]7O[C@@H](O[C@@H]8[C@@H](O)[C@H](N)C[C@H](N)[C@H]8O[C@@H]8O[C@@H](CN)[C@H](O)[C@@H](O)[C@@H]8N)[C@H](O)[C@@H]7O[C@H]7O[C@@H](CN)[C@@H](O)[C@H](O)[C@H]7N)nn6)c5)nn4)[C@H](O[C@H]4O[C@@H](CN)[C@@H](O)[C@H](O)[C@H]4N)[C@@H]3O)[C@@H](O)[C@H](N)C[C@@H]2N)[C@@H](N)[C@H](O)[C@H]1O` (stereo in doubt), the result in the assay with Escherichia coli [2] was Active. Besides, the result (in [3]; in the assay on Staphylococcus aureus [5]; in [7]; in the assay on Staphylococcus aureus [8]; in [9]) was inactive. Moreover, the MIC – broadly, the lowest concentration found to suppress growth – in assay [4] came to 13 µM (≈ 18.8 µg/mL); against Bacillus cereus it was 3 µM (≈ 4.35 µg/mL); against Staphylococcus aureus [10], 13 µM (≈ 18.8 µg/mL). The IC50 (commonly the midpoint of a concentration-inhibition curve) in [6] turned out to be 51 µM; in [11] it was 50 µM. The Ratio IC50 in [12] worked out at 5.6.

In the case of `N=C(N)NCCC[C@H](NC(=O)CNC(=O)c1cc(-c2cn(C[C@H]3O[C@@H](O[C@@H]4[C@@H](O)[C@H](N)C[C@H](N)[C@H]4O[C@H]4O[C@H](CN)[C@@H](O)[C@H](O)[C@H]4N)[C@H](O)[C@@H]3O[C@H]3O[C@@H](CN)[C@@H](O)[C@H](O)[C@H]3N)nn2)cc(-c2cn(C[C@H]3O[C@@H](O[C@H]4[C@H](O)[C@@H](N)C[C@@H](N)[C@@H]4O[C@@H]4O[C@@H](CN)[C@H](O)[C@@H](O)[C@@H]4N)[C@H](O)[C@@H]3O[C@H]3O[C@@H](CN)[C@@H](O)[C@H](O)[C@H]3N)nn2)c1)C(N)=O` (stereo in doubt), the outcome in the assay with Escherichia coli [2] was Active. Also, the outcome (in assay [3]; in the assay on Staphylococcus aureus [5]; in assay [7]; in the assay on Staphylococcus aureus [8]; in assay [9]) was inactive. Further, the MIC was over 50 µM in [4], 1.6 µM (≈ 2.66 µg/mL) against Bacillus cereus and 50 µM (≈ 83.1 µg/mL) in the assay with Staphylococcus aureus [10]. Besides, the IC50 was determined as 62 µM in assay [6] and 58 µM in [11]. Moreover, the Ratio IC50 in assay [12] is 5.3.

Take `N=C(N)NCCC[C@@H](NC(=O)c1cc(-c2cn(C[C@@H]3O[C@H](O[C@@H]4[C@@H](O)[C@H](N)C[C@H](N)[C@H]4O[C@@H]4O[C@@H](CN)[C@H](O)[C@@H](O)[C@@H]4N)[C@@H](O)[C@H]3O[C@H]3O[C@@H](CN)[C@@H](O)[C@H](O)[C@H]3N)nn2)cc(-c2cn(C[C@H]3O[C@@H](O[C@@H]4[C@@H](O)[C@H](N)C[C@H](N)[C@H]4O[C@@H]4O[C@@H](CN)[C@H](O)[C@@H](O)[C@@H]4N)[C@H](O)[C@@H]3O[C@H]3O[C@@H](CN)[C@@H](O)[C@H](O)[C@H]3N)nn2)c1)C(N)=O` (stereo in doubt): the Activity with Escherichia coli [2] stood at 30%. Moreover, the outcome (in assay [3]; in the assay on Staphylococcus aureus [5]; in assay [7]; in the assay with Staphylococcus aureus [8]; in assay [9]) was inactive. The results for the minimal inhibitory concentration (MIC) (in assay [4]; in the assay with Bacillus cereus; against Staphylococcus aureus [10]) were over 50 µM, 3 µM (≈ 4.81 µg/mL) and over 50 µM, respectively. Also, the IC50 was 55 µM in [6] and 71 µM in assay [11]. In assay [12], the Ratio IC50 amounted to 7.4.
